Source: ChEMBL document CHEMBL1123038, “Potential neuroleptic agents. 3. Chemistry and antidopaminergic properties of substituted 6-methoxysalicylamides” (J Med Chem, 1985)

Experiments:
Type in all cases: functional
Details in all cases: ip
Rattus norvegicus [1] = assay: Compound was evaluated in vivo its antagonist activity against apomorphine induced behavioral syndrome such as Stereotypy in rat after intraperitoneal administration; activity value ranges from 7.6-8.3
In short: (§1)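 Male Sprague-Dawley rats (275–325 g) got compound ip (saline, or acetic acid/distilled water vehicle) 60 min ahead of sc apomorphine 1 mg/kg given into the neck. Stereotypy strength was scored 5, 20, 40 and 60 min after apomorphine. […] It was computed by Theil's method with Sen tie correction, using 5–6+ dose levels and 6–8 animals per dose.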

Rattus norvegicus [2] = assay: Compound was evaluated in vivo for antagonist activity against apomorphine induced behavioral syndrome such as Hyperactivity in rat after intraperitoneal administration; activity value ranges from 0.36-0.43
Rattus norvegicus [3] = assay: Compound was evaluated in vivo its antagonist activity against apomorphine induced behavioral syndrome such as Stereotypy in rat after intraperitoneal administration; activity value ranges from 2.4-2.7; in short: as §1
Rattus norvegicus [4] = assay: Compound was evaluated in vivo for antagonist activity against apomorphine induced behavioral syndrome such as Hyperactivity in rat after intraperitoneal administration; activity value ranges from 0.65-0.85
Rattus norvegicus [5] = assay: Compound was evaluated in vivo for antagonist activity against apomorphine induced behavioral syndrome such as Hyperactivity in rat after intraperitoneal administration; activity value ranges from 0.46-0.49
Rattus norvegicus [6] = assay: Compound was evaluated in vivo its antagonist activity against apomorphine induced behavioral syndrome such as Stereotypy in rat after intraperitoneal administration; activity value ranges from 1.8-2.2; in short: as §1
Rattus norvegicus [7] = assay: Compound was evaluated in vivo for antagonist activity against apomorphine induced behavioral syndrome such as Hyperactivity in rat after intraperitoneal administration; activity value ranges from 5.2-6.9
Rattus norvegicus [8] = assay: Compound was evaluated in vivo for antagonist activity against apomorphine induced behavioral syndrome such as Hyperactivity in rat after intraperitoneal administration; activity value ranges from 0.14-0.18
Rattus norvegicus [9] = assay: Compound was evaluated in vivo its antagonist activity against apomorphine induced behavioral syndrome such as Stereotypy in rat after intraperitoneal administration; activity value ranges from 0.74-0.87; in short: as §1
Rattus norvegicus [10] = assay: Compound was evaluated in vivo for antagonist activity against apomorphine induced behavioral syndrome such as Hyperactivity in rat after intraperitoneal administration; activity value ranges from 0.78-1.07
Rattus norvegicus [11] = assay: Compound was evaluated in vivo its antagonist activity against apomorphine induced behavioral syndrome such as Stereotypy in rat after intraperitoneal administration; activity value ranges from 13.8-14.1; in short: as §1
Rattus norvegicus [12] = assay: Compound was evaluated in vivo its antagonist activity against apomorphine induced behavioral syndrome such as Stereotypy in rat after intraperitoneal administration; activity value ranges from 6.5-6.8; in short: as §1
Rattus norvegicus [13] = assay: Compound was evaluated in vivo for antagonist activity against apomorphine induced behavioral syndrome such as Hyperactivity in rat after intraperitoneal administration; activity value ranges from 6.0-6.2
Rattus norvegicus [14] = assay: Compound was evaluated in vivo for antagonist activity against apomorphine induced behavioral syndrome such as Hyperactivity in rat after intraperitoneal administration; activity value ranges from 0.42-0.43
Rattus norvegicus [15] = assay: Compound was evaluated in vivo its antagonist activity against apomorphine induced behavioral syndrome such as Stereotypy in rat after intraperitoneal administration; activity value ranges from 0.65-0.66; in short: as §1
Rattus norvegicus [16] = assay: Compound was evaluated in vivo for antagonist activity against apomorphine induced behavioral syndrome such as Hyperactivity in rat after intraperitoneal administration; activity value ranges from 0.45-0.49
Rattus norvegicus [17] = assay: Compound was evaluated in vivo its antagonist activity against apomorphine induced behavioral syndrome such as Stereotypy in rat after intraperitoneal administration; activity value ranges from 0.56-0.95; in short: as §1
Rattus norvegicus [18] = assay: Compound was evaluated in vivo for antagonist activity against apomorphine induced behavioral syndrome such as Hyperactivity in rat after intraperitoneal administration; activity value ranges from 0.054-0.055
Rattus norvegicus [19] = assay: Compound was evaluated in vivo its antagonist activity against apomorphine induced behavioral syndrome such as Stereotypy in rat after intraperitoneal administration; activity value ranges from 0.30-0.33; in short: as §1
Rattus norvegicus [20] = assay: Compound was evaluated in vivo its antagonist activity against apomorphine induced behavioral syndrome such as Stereotypy in rat after intraperitoneal administration; activity value ranges from 2.0-2.0; in short: as §1
Rattus norvegicus [21] = assay: Compound was evaluated in vivo for antagonist activity against apomorphine induced behavioral syndrome such as Hyperactivity in rat after intraperitoneal administration; activity value ranges from 1.07-1.15
Rattus norvegicus [22] = assay: Compound was evaluated in vivo for antagonist activity against apomorphine induced behavioral syndrome such as Hyperactivity in rat after intraperitoneal administration; activity value ranges from 1.15-1.26
Rattus norvegicus [23] = assay: Compound was evaluated in vivo its antagonist activity against apomorphine induced behavioral syndrome such as Stereotypy in rat after intraperitoneal administration; activity value ranges from 0.89-1.02; in short: as §1
Rattus norvegicus [24] = assay: Compound was evaluated in vivo its antagonist activity against apomorphine induced behavioral syndrome such as Stereotypy in rat after intraperitoneal administration; activity value ranges from 2.82-3.02; in short: as §1
Rattus norvegicus [25] = assay: Compound was evaluated in vivo for antagonist activity against apomorphine induced behavioral syndrome such as Hyperactivity in rat after intraperitoneal administration; activity value ranges from 1.58-1.78
Rattus norvegicus [26] = assay: Compound was evaluated in vivo for antagonist activity against apomorphine induced behavioral syndrome such as Hyperactivity in rat after intraperitoneal administration; activity value ranges from 0.27-0.35
In short: (§2)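 Male Sprague-Dawley rats (275–325 g) received test compound ip (in saline, or acetic acid plus distilled water) 60 min before apomorphine 1 mg/kg sc into the neck. Behaviour was scored at 5, 20, 40 and 60 min after apomorphine.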

Rattus norvegicus [27] = assay: Compound was evaluated in vivo its antagonist activity against apomorphine induced behavioral syndrome such as Stereotypy in rat after intraperitoneal administration
Rattus norvegicus [28] = assay: Compound was evaluated in vivo its antagonist activity against apomorphine induced behavioral syndrome such as Stereotypy in rat after intraperitoneal administration; activity value ranges from 15.1-15.8; in short: as §1
Rattus norvegicus [29] = assay: Compound was evaluated in vivo for antagonist activity against apomorphine induced behavioral syndrome such as Hyperactivity in rat after intraperitoneal administration; activity value ranges from 2.7-3.8
Rattus norvegicus [30] = assay: Compound was evaluated in vivo its antagonist activity against apomorphine induced behavioral syndrome such as Stereotypy in rat after intraperitoneal administration; activity value ranges from 0.24-0.25; in short: as §1
Rattus norvegicus [31] = assay: Compound was evaluated in vivo for antagonist activity against apomorphine induced behavioral syndrome such as Hyperactivity in rat after intraperitoneal administration; activity value ranges from 0.11-0.13; in short: as §2
Rattus norvegicus [32] = assay: Compound was evaluated in vivo its antagonist activity against apomorphine induced behavioral syndrome such as Stereotypy in rat after intraperitoneal administration; activity value ranges from 0.52-0.55; in short: as §1
Rattus norvegicus [33] = assay: Compound was evaluated in vivo for antagonist activity against apomorphine induced behavioral syndrome such as Hyperactivity in rat after intraperitoneal administration; activity value ranges from 0.11-0.16
Rattus norvegicus [34] = assay: Compound was evaluated in vivo for antagonist activity against apomorphine induced behavioral syndrome such as Hyperactivity in rat after intraperitoneal administration; activity value ranges from 0.19-0.20
Rattus norvegicus [35] = assay: Compound was evaluated in vivo its antagonist activity against apomorphine induced behavioral syndrome such as Stereotypy in rat after intraperitoneal administration activity value ranges from 0.81-0.95; in short: as §1

Compound: CCN1CCC[C@H]1CNC(=O)c1c(O)cccc1OC
- ED50 (Rattus norvegicus [1]): 7.8 µmol/kg
- ED50 (Rattus norvegicus [2]): 0.4 µmol/kg

Compound: CCN1CCC[C@H]1CNC(=O)c1c(O)ccc(Cl)c1OC
- ED50 (Rattus norvegicus [3]): 2.5 µmol/kg
- ED50 (Rattus norvegicus [4]): 0.78 µmol/kg

Compound: CCOc1c(Br)ccc(OC)c1C(=O)NC[C@@H]1CCCN1CC
- ED50 (Rattus norvegicus [5]): 0.47 µmol/kg
- ED50 (Rattus norvegicus [6]): 1.9 µmol/kg

Compound: CCN1CCC[C@H]1CNC(=O)c1c(OC)ccc(Cl)c1OC
- ED50 (Rattus norvegicus [7]): 6.3 µmol/kg

Compound: CCCc1ccc(OC)c(C(=O)NC[C@@H]2CCCN2CC)c1O
- ED50 (Rattus norvegicus [8]): 0.16 µmol/kg
- ED50 (Rattus norvegicus [9]): 0.79 µmol/kg

Compound: CCc1ccc(OC)c(C(=O)NC[C@@H]2CCCN2CC)c1OC
- ED50 (Rattus norvegicus [10]): 0.95 µmol/kg
- ED50 (Rattus norvegicus [11]): 14.1 µmol/kg

Compound: CCN1CCC[C@H]1CNC(=O)c1c(O)ccc(Br)c1OC
- ED50 (Rattus norvegicus [12]): 6.6 µmol/kg
- ED50 (Rattus norvegicus [13]): 6.2 µmol/kg

Compound: CCCN1CCC[C@H]1CNC(=O)c1c(OC)ccc(Br)c1O
- ED50 (Rattus norvegicus [14]): 0.43 µmol/kg
- ED50 (Rattus norvegicus [15]): 0.66 µmol/kg

Compound: CCc1ccc(O)c(C(=O)NC[C@@H]2CCCN2CC)c1OC
- ED50 (Rattus norvegicus [16]): 0.47 µmol/kg
- ED50 (Rattus norvegicus [17]): 0.79 µmol/kg

Compound: CCN1CCC[C@H]1CNC(=O)c1c(OC)ccc(Br)c1O (stereo in doubt; 11)
- ED50 (Rattus norvegicus [18]): 0.055 µmol/kg
- ED50 (Rattus norvegicus [19]): 0.32 µmol/kg

Compound: CCN1CCC[C@H]1CNC(=O)c1c(OC)ccc(I)c1OC
- ED50 (Rattus norvegicus [20]): 2.1 µmol/kg
- ED50 (Rattus norvegicus [21]): 1.12 µmol/kg

Compound: CCN1CCC[C@H]1CNC(=O)c1c(OC)ccc(C)c1O
- ED50 (Rattus norvegicus [22]): 1.23 µmol/kg
- ED50 (Rattus norvegicus [23]): 0.95 µmol/kg

Compound: CCN1CCC[C@H]1CNC(=O)c1c(OC)ccc(Br)c1O (stereo in doubt; 26)
- ED50 (Rattus norvegicus [24]): 0.32 µmol/kg
- ED50 (Rattus norvegicus [25]): 0.055 µmol/kg

Compound: O=C(CCCN1CCC(O)(c2ccc(Cl)cc2)CC1)c1ccc(F)cc1 [HALOPERIDOL]
- ED50 (Rattus norvegicus [26]): 0.29 µmol/kg
- ED50 (Rattus norvegicus [27]): 0.27 µmol/kg

Compound: CCCN1CCC[C@H]1CNC(=O)c1c(OC)ccc(Br)c1OC
- ED50 (Rattus norvegicus [28]): 15.5 µmol/kg
- ED50 (Rattus norvegicus [29]): 3.4 µmol/kg

Compound: CCc1ccc(OC)c(C(=O)NC[C@@H]2CCCN2CC)c1O
- ED50 (Rattus norvegicus [30]): 0.25 µmol/kg
- ED50 (Rattus norvegicus [31]): 0.12 µmol/kg

Compound: CCN1CCC[C@H]1CNC(=O)c1c(OC)ccc(I)c1O [IOLOPRIDE]
- ED50 (Rattus norvegicus [32]): 0.54 µmol/kg
- ED50 (Rattus norvegicus [33]): 0.15 µmol/kg

Compound: CCN1CCC[C@H]1CNC(=O)c1c(OC)ccc(Cl)c1O
- ED50 (Rattus norvegicus [34]): 0.2 µmol/kg
- ED50 (Rattus norvegicus [35]): 0.87 µmol/kg
